What all share (format): ADME
In series [1] the target is T1, Solute carrier family 15 member 1 (Mus musculus, UniProt Q9JIP7).
T1 sequence (Q9JIP7 whole entry): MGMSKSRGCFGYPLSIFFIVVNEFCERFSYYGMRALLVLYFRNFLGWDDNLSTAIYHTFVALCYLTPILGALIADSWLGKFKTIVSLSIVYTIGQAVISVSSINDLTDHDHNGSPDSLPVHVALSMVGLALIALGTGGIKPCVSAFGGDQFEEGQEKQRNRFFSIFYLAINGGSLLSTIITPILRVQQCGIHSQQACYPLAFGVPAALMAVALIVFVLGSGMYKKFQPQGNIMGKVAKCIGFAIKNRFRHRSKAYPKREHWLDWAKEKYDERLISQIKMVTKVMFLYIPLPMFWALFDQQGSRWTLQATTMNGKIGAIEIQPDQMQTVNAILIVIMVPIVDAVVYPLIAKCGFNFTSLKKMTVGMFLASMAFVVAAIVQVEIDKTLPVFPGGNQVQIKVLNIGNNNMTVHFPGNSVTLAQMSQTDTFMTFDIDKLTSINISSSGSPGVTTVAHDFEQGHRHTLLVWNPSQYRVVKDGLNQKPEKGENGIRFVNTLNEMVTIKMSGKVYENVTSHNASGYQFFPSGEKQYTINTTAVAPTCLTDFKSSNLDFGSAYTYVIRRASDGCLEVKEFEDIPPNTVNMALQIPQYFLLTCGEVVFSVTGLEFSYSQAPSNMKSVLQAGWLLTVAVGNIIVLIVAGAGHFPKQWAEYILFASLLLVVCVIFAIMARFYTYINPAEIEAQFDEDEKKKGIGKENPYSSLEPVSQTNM
The series can be described thus: Drug uptake in Pichia pastoris GS115 expressing mouse recombinant PEPT1 at 5 uM after 30s by dual-channel liquid scintillation counting analysis in presence of L-histidine relative to control. The settings on record: 0.5 min. The procedure, abridged: (§1)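 [3H]GlySar 5.0 µM final, 30-s uptake at 24°C in 100 mM potassium phosphate pH 6.5, with or without a potential inhibitor at 10 mM. Cells are methanol-induced transformants. Values are vector-subtracted and expressed as percent of buffer control. Mean ± SE (n=3). ANOVA with Dunnett's test.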

Series [2] concerns the target T1, Solute carrier family 15 member 1. The series is described as follows: Activity at mouse recombinant PEPT1 expressed in Pichia pastoris GS115 assessed as non-saturable rate constant after 30s by dual-channel liquid scintillation counting analysis. The method in brief: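 [3H]GlySar concentration series 0.005-10 mM, 30-s uptake at 24°C in 100 mM potassium phosphate pH 6.5. Cells come from His+Mut+ GS115 transformants induced 20-24 h in methanol medium. Uptake is normalised to OD600. Data are fitted to Michaelis-Menten plus a first-order nonsaturable term (Kd), weighting unity. Parameters are mean ± SE (n=9).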

In series [3] the target is T2, Solute carrier family 15 member 1 (Homo sapiens, UniProt P46059).
T2 sequence (P46059 whole entry): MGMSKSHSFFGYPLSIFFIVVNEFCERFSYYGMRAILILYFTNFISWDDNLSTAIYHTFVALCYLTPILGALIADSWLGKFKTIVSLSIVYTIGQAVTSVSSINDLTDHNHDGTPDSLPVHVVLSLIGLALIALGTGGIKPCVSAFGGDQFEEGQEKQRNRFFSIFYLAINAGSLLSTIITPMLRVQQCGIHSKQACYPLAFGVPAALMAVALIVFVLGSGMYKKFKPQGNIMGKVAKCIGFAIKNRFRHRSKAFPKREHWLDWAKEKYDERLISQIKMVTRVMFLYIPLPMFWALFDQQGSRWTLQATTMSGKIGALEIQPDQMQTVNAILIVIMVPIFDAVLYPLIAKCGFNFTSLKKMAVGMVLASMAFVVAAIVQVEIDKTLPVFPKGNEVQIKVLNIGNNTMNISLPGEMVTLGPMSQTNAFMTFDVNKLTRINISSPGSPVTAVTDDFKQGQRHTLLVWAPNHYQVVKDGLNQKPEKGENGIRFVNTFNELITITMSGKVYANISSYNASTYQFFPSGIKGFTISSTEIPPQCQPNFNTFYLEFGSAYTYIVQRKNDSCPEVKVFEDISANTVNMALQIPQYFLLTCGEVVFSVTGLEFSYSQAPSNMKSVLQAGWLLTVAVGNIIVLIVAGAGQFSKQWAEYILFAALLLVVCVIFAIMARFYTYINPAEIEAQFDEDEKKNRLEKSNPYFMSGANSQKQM
The series can be described thus: Drug uptake in Pichia pastoris GS115 expressing human recombinant PEPT1 at 5 uM after 30s by dual-channel liquid scintillation counting analysis in presence of cefazolin relative to control. The settings on record: 0.5 min. The method in brief:
as §1

Series [4] concerns the target T1, Solute carrier family 15 member 1. The series can be described thus: Drug uptake in Pichia pastoris GS115 expressing mouse recombinant PEPT1 at 5 uM after 30s by dual-channel liquid scintillation counting analysis in presence of valacyclovir relative to control. The note with it: in vivo, 0.5 min. The procedure, abridged:
as §1

For series [5] the target is unchanged. The series can be described thus: Drug uptake in Pichia pastoris GS115 expressing mouse recombinant PEPT1 at 5 uM after 30s by dual-channel liquid scintillation counting analysis in presence of cephapirin relative to control. The note with it: 0.5 min. The method in brief: as §1
Series [6] addresses T3, Solute carrier family 15 member 1 (Rattus norvegicus, UniProt P51574).
T3 sequence (P51574 whole entry): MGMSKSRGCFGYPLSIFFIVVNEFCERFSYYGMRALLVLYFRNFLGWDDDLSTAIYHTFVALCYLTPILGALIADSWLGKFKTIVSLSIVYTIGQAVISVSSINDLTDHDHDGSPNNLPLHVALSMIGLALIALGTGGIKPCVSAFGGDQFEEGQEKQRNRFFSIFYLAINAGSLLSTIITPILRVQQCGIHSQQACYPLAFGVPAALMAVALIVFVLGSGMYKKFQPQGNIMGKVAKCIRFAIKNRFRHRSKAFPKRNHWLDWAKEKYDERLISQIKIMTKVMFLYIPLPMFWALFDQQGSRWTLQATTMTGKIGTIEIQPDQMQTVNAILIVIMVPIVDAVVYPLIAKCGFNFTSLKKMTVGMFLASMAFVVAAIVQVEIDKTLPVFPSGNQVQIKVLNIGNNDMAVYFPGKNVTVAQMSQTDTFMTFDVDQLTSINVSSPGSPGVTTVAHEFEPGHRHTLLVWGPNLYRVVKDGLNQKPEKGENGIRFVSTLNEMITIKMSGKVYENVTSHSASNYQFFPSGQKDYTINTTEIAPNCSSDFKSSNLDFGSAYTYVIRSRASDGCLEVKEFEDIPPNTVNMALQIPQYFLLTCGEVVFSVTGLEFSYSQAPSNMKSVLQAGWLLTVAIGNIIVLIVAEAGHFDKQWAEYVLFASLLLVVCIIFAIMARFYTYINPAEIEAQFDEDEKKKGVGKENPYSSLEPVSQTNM
The series can be described thus: Drug uptake in Pichia pastoris GS115 expressing rat recombinant PEPT1 at 5 uM after 30s by dual-channel liquid scintillation counting analysis in presence of valacyclovir relative to control. The settings on record: 0.5 min. The method in brief:
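Rat PEPT1 (pPIC3.5K-rPept1) in GS115 His+Mut+ transformant, methanol-induced 20-24 hr in BMMY at 30°C, washed into 100 mM potassium phosphate pH 6.5. [3H]GlySar final 5.0 µM with inhibitor at 10 mM, 30 sec at 24°C. Counts taken by liquid scintillation after 24 hr standing. Values are vector-subtracted and given as % of buffer control. Mean ± SE, n=3.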

We go through one molecule from ChEMBL document CHEMBL3526053, “Species-dependent uptake of glycylsarcosine but not oseltamivir in Pichia pastoris expressing the rat, mouse, and human intestinal peptide transporter PEPT1” (Drug Metab Dispos, 2012).

As to `[3H]C(C(=O)O)N(C)C(=O)CN` (stereo unspecified), the Drug uptake in series [1] came to 103%; in series [3], 81.1%; in series [4], 4.5%; in series [5], 83.7%; in series [6], 5.5%. In addition, the Kd in series [2] stood at 2.21 uL/OD/min.
